Experimental data taken from PMC10905627 (Oncogene, 2018).
Read-outs that look alike come from different tables or passages of the source. Peptide text beside a SMILES is read from it. * marks the point of attachment. Cbz = O=C(OCc1ccccc1)*; CH2F = FC*

Columns and labels:
ALK6/BMPR1B [1] = biological target: T1, ALK6/BMPR1B (Homo sapiens, UniProt O00238); settings: read-out: IC50 ALK6/BMPR1B; previously reported; cited from earlier work
BMPR2 [2] = biological target: T2, BMPR2 (Homo sapiens, UniProt Q13873); settings: read-out: IC50 BMPR2; previously reported; cited from earlier work
T2 sequence (Q13873 27-1038): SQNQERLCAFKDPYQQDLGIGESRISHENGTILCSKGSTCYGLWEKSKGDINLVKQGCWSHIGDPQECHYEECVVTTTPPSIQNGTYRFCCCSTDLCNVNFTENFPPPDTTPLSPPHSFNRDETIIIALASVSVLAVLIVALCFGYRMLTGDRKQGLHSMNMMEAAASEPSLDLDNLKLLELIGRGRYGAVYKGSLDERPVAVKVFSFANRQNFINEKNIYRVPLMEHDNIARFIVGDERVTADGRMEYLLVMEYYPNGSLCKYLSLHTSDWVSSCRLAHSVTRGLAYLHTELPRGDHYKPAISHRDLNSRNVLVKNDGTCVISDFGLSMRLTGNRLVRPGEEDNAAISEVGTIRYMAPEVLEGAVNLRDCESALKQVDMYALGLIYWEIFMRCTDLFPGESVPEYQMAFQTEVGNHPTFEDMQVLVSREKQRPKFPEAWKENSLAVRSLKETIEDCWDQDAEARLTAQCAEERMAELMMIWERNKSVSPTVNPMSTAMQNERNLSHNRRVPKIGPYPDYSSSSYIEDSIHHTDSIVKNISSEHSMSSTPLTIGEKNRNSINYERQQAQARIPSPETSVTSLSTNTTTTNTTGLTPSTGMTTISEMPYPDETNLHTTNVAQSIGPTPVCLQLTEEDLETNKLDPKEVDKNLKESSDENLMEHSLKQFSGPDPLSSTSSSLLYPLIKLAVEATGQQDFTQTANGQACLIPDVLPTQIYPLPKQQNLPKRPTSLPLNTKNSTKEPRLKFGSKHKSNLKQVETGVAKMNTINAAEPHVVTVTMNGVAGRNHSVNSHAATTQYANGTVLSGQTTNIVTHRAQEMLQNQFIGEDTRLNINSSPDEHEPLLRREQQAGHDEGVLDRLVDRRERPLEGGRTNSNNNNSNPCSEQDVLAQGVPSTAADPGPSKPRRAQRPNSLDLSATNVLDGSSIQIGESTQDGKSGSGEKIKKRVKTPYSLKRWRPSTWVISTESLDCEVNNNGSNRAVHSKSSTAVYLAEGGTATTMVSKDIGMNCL

[3] = test system: Id1, TAK1, XIAP in H1299 tumors; settings: similar doses; cited from earlier work
[4] = LCMS of stored solid sample; format: physicochemical; settings: stored as a solid in a desiccator for 4 months
H1299 lung cancer cells = test: Cell viability; format: cell-based, human; settings: for cell death, JL5 compared with DMH2: H1299, 2.5 μM, 3 days; for effect on JL5-induced cell death: H1299, pretreated 1 h, then JL5 3 days
[5] = Metabolic stability in mouse liver microsomes; format: in vitro ADME
ALK3/BMPR1A [6] = biological target: T3, ALK3/BMPR1A (Homo sapiens, UniProt P36894); settings: read-out: IC50 ALK3/BMPR1A; previously reported; cited from earlier work
ALK2/ACVR1 [7] = biological target: T4, ALK2/ACVR1 (Homo sapiens, UniProt Q04771); settings: read-out: IC50 ALK2/ACVR1; previously reported; cited from earlier work
T4 sequence (Q04771 21-509): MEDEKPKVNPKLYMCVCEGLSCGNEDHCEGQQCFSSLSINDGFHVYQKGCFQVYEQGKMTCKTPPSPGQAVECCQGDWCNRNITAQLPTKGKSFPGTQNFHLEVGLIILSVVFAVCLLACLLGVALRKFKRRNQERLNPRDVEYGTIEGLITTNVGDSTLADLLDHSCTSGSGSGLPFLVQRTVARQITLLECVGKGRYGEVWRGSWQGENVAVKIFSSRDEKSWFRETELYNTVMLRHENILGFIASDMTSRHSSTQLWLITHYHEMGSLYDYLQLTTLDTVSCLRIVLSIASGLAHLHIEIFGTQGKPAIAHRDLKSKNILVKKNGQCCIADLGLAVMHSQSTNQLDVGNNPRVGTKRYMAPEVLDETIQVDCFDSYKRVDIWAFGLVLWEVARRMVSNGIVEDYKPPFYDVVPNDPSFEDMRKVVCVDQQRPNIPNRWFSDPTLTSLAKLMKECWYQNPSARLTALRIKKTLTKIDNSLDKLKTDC

[8] = cited from earlier work
H1299 cells [9] = test: TUNEL assay; format: cell-based, human; settings: H1299, 24 h
H1299 tumors [10] = test: H1299 tumor xenografts in NSG mice without immune cells; format: in vivo, mouse
ALK3/BMPR1A [11] = biological target: T3, ALK3/BMPR1A; test: IC50 kinase assay ALK3; format: biochemical; settings: ATP 10 μM
H1299 cells [12] = test: Annexin V / 7-AAD staining; format: cell-based, human; settings: H1299, 2.5 μM, 48 h, vs DMSO
In short: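 H1299 cells in six-well plates exposed to DMSO or test compound at 2.5 μM for 48 h. They were then stained with labeled Annexin V and 7-AAD per kit instructions and analysed by flow cytometry. 7-AAD-positive, Annexin V-negative cells counted as necrotic. Experiments run at least 3 times.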

Id1 promoter = test: Id1-luciferase reporter assay in H1299 cells; format: cell-based, human; settings: H1299 cells stably expressing reporter, 48 h
In short: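 H1299 cells stably carrying an Id-1 promoter–luciferase reporter were exposed to test compound for 48 h. Cells were then lysed and luminescence read on a luminometer. The experiment was run twice.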

ALK5/TGFβR1 = biological target: T5, ALK5/TGFβR1 (Homo sapiens, UniProt P36897); settings: read-out: IC50 ALK5/TGFβR1; ATP 10 μM
T5 sequence (P36897 34-503): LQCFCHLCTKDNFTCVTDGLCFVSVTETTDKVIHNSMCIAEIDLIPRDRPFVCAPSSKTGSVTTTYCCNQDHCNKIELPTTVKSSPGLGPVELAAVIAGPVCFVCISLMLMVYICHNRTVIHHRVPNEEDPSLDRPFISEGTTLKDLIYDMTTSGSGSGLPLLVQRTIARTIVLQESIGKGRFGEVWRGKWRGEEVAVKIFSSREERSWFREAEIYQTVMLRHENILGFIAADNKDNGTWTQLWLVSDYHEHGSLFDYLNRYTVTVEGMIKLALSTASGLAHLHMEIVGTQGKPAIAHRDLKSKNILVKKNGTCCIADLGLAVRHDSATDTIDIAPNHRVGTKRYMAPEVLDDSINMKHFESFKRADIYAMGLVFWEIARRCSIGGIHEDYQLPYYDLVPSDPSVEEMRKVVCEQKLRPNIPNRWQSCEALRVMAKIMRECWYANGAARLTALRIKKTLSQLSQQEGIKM

ALK6/BMPR1B [13] = biological target: T1, ALK6/BMPR1B; test: IC50 kinase assay ALK6; format: biochemical; settings: ATP 10 μM
BMPR2 [14] = biological target: T2, BMPR2; test: IC50 kinase assay BMPR2; format: biochemical
[15] = test system: caspase-3, PARP in H1299 cells; test: Western blot of activated caspase-3 and PARP; format: cell-based, human; settings: H1299, 3 days
In short: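 H1299 cells treated with test compound, and total protein quantified by BCA. Lysates separated by SDS-PAGE onto nitrocellulose and blocked at least 2 h. Probed overnight at 4 °C with rabbit monoclonal anti-activated caspase-3 and anti-PARP, with actin or GAPDH as loading control. Secondary antibody 1 h at room temperature, then enhanced chemiluminescence detection.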

H1299 tumors [16] = test: H1299 tumor xenografts in humanized NSG mice; format: in vivo, mouse
A549 cells = test: Cell growth A549; format: cell-based, human; settings: A549, activating K-Ras mutation
In short: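 A549 cells grown in DMEM with 5% FBS, seeded in six-well plates and exposed to test compound from the following day for the set time. Live and dead cells were counted on a Vi-CELL analyser by trypan blue exclusion, 500 cells per sample.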

[17] = test system: Id1, TAK1, XIAP in H1299 tumors; test: Western blot of BMP downstream targets in H1299 tumor xenografts; format: in vivo, mouse; settings: NSG mice, 4 days
In short: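 Xenografts made by intradermal flank injection of 2 million H1299 cells into NSG mice. At about 4 mm × 4 mm, mice received test compound at 3 or 10 mg/kg twice daily, or DMSO, for four days. Tumor protein (BCA-quantified) run on SDS-PAGE and blotted to nitrocellulose. Probed with anti-Id1, anti-pTAK1 and anti-XIAP (primary overnight at 4 °C), then ECL detection.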

[18] = Toxicity studies in NSG mice; format: in vivo
[19] = Pharmacokinetics in BALB/c mice; format: in vivo, mouse
ALK2/ACVR1 [20] = biological target: T4, ALK2/ACVR1; test: IC50 kinase assay ALK2; format: biochemical; settings: ATP 10 μM
[21] = treatment day 21, IHC image analysis
[22] = NSG mice, IP 3 mg/kg, 10 mg/kg twice daily for 4 days

T3 sequence (P36894 24-532): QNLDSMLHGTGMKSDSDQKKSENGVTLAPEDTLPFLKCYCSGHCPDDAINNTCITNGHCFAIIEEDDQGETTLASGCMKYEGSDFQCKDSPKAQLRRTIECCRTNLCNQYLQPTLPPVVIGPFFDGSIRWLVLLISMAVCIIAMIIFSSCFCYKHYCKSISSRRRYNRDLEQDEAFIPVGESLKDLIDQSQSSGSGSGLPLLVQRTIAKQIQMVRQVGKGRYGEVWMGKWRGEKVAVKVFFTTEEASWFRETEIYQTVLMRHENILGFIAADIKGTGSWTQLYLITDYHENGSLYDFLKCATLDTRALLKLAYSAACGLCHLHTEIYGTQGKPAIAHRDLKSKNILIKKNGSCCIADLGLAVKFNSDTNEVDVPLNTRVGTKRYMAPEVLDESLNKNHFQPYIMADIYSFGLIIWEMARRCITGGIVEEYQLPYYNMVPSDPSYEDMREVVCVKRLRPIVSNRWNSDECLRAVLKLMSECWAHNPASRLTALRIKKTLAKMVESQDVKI
T1 sequence (O00238 14-502): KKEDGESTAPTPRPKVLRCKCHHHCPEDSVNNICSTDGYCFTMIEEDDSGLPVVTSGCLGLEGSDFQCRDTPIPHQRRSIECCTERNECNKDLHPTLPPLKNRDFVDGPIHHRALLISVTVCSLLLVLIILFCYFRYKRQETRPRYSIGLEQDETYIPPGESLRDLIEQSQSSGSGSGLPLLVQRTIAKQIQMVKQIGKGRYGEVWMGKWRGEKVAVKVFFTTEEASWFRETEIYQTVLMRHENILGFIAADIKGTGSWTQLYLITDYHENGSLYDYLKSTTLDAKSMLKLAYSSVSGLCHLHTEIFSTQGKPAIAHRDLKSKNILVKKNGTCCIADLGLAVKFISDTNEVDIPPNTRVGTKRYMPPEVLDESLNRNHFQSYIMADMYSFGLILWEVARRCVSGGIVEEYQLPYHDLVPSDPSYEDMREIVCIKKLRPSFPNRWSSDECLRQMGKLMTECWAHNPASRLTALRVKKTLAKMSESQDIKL

SMILES: c1ccc2c(-c3cnn4cc(-c5ccc(OCCN6CCOCC6)cc5)cnc34)ccnc2c1 [DMH2]
- IC50 (ALK6/BMPR1B [1]): 43 nM
- IC50 (BMPR2 [2]): 7950 nM
- downregulation of Id1, pTAK1, XIAP in tumor xenografts [3]: did not downregulate Id1, pTAK1, or XIAP
- chemical stability on storage (LCMS) [4]: revealed a phenolic byproduct due to morpholine side-chain hydrolysis
- cell death, JL5 compared with DMH2 (H1299 lung cancer cells): same amount of cell death
- ClearanceINT [5]: 250 mL/min/kg
- IC50 (ALK3/BMPR1A [6]): 92 nM
- IC50 (ALK2/ACVR1 [7]): 23 nM
- AUCinf ([8]; i.v.): 487 ng·h/mL
- AUClast ([8]; i.v.): 485 ng·h/mL
- CL ([8]; i.v.): 68 mL/min/kg
- T1/2 ([8]; i.v.): 57 min
- Vss ([8]; i.v.): 0.95 L/kg
- AUCinf ([8]; p.o.): 729 ng·h/mL
- AUClast ([8]; p.o.): 707 ng·h/mL
- C0/Cmax ([8]; p.o.): 684 ng/mL
- half-life ([8]; stated in discussion): 60 min

SMILES: c1ccc2c(-c3cnn4cc(-c5ccc(OCCN6CCCCC6)cc5)cnc34)ccnc2c1 [JL5]
- DNA double-stranded breaks (TUNEL) (H1299 cells [9]): induces DNA double-stranded breaks
- regression in tumor size (H1299 tumors [10]; 10 mg/mL, from treatment day 5 to day 14): ~ 35%
- tumor cell death or proliferation (H&E, Ki67) (H1299 tumors [10]; after 21 days of treatment): No significant differences
- IC50 ALK3/BMPR1A (ALK3/BMPR1A [11]): single digit nanomolar
- IC50 (ALK3/BMPR1A [11]; read-out: IC50 ALK3/BMPR1A): < 5 nM
- percentage of cells in late apoptosis / necrosis (Annexin V, 7-AAD) (H1299 cells [12]): significant increase in the percentage of cells in late stages of apoptosis as well as necrosis
- expression of the Id1-luciferase reporter (Id1 promoter): dose-related decrease
- IC50 (ALK5/TGFβR1): 440 nM
- IC50 ALK6/BMPR1B (ALK6/BMPR1B [13]): single digit nanomolar
- IC50 (ALK6/BMPR1B [13]; read-out: IC50 ALK6/BMPR1B): 2 nM
- IC50 (BMPR2 [14]; read-out: IC50 BMPR2, ATP 10 μM): 8510 nM
- IC50 (BMPR2 [14]; read-out: IC50 for the BMP type II receptor BMPR2): ~8000 nM
- activation of caspase-3 and cleavage of PARP [15]: induced the activation of caspase-3 and cleavage of PARP
- size and weight of tumors vs vehicle control (H1299 tumors [16]; 10 mg/kg twice daily, 13 days): significant difference in the size and weight
- regression in tumor size (H1299 tumors [16]; 10 mg/kg twice daily, from treatment day 7 to day 12): ~ 35%
- necrotic cells compared to control tumors (H1299 tumors [16]; 13 days, H&E image analysis): twice the number of necrotic cells
- cell death by H&E staining (H1299 tumors [16]; 21 days): no noteworthy histomorphological differences
- proliferation of tumor cells (Ki67) (H1299 tumors [16]; 21 days): significant reduction in proliferation
- increase in CD3+ cells within tumor vs DMSO control (H1299 tumors [16]; [21]): 67%
- increase in CD4+ cells within tumor vs DMSO control (H1299 tumors [16]; [21]): 80%
- growth of A549 cells (A549 cells): suppressed growth
- expression of Id1 in tumors ([17]; 3 mg/mL): feedback increase in the expression of Id1
- protein expression of Id1, TAK1, XIAP in tumors ([17]; 10 mg/kg): decreased protein expression of Id1 and TAK1 but not XIAP
- signs of toxicity (anorexia, lethargy, loss of weight) ([18]; 21-day studies, 10 mg/kg intraperitoneal twice daily): no signs of toxicity
- blood chemistry screen vs DMSO [18, 22]: no significant difference
- histological examination of livers, lungs, kidneys [18, 22]: did not reveal any evidence of toxicity
- systemic toxicity (loss of appetite, anorexia, lethargy) [18, 22]: no evidence of systemic toxicity
- cell death, JL5 compared with DMH2 (H1299 lung cancer cells): same amount of cell death
- dead and live cells vs DMSO control (H1299 lung cancer cells; H1299, 7 days): majority of the H1299 cells treated with JL5 were dead
- AUCinf ([19]; i.v., 2 mg/kg): 381 ng·h/mL
- AUClast ([19]; i.v., 2 mg/kg): 349 ng·h/mL
- C0/Cmax ([19]; i.v., 2 mg/kg): 568 ng/mL
- CL ([19]; i.v., 2 mg/kg): 194 mL/min/kg
- T1/2 ([19]; i.v., 2 mg/kg): 34.2 min
- Vss ([19]; i.v., 2 mg/kg): 8.78 L/kg
- AUCinf ([19]; p.o.): 1,645 hr×ng/mL
- AUClast ([19]; p.o.): 1,605 hr×ng/mL
- C0/Cmax ([19]; p.o.): 1,282 ng/mL
- ClearanceINT [5]: 129 mL/min/kg
- intrinsic clearance lower than that of DMH2 [5]: 48%
- IC50 ALK2/ACVR1 (ALK2/ACVR1 [20]): single digit nanomolar
- IC50 (ALK2/ACVR1 [20]; read-out: IC50 ALK2/ACVR1): 1 nM

SMILES: COC(=O)C[C@H](NC(=O)[C@H](C)NC(=O)[C@@H](NC(=O)OCc1ccccc1)C(C)C)C(=O)CF [Z-VAD-FMK] (Cbz-Val-Ala-Asp(OMe)-CH2F)
- effect on JL5-induced cell death (H1299 lung cancer cells): partially inhibited

SMILES: CN1C(=O)C(Cc2c[nH]c3ccccc23)NC1=S (stereo not shown) [necrostatin-1]
- effect on JL5-induced cell death (H1299 lung cancer cells): had no effect
